Bioassay records (PubChem)
SIRT5 inh = SIRT5 desuccinylase inhibitors, primary screen, biochemical, fluorescence imaging, single point, set 5; Purified SirT5, succinyl-peptide AMC, trypsin-coupled fluorescence; 330,000 tested, 1.1% active; NAD-dependent protein deacylase sirtuin-5, mitochondrial (Homo sapiens), Q9NXA8; inhibition, % at 15 µM; AID 652115, 2013; in the data active means inhibition above about 15%; inconclusive means no clear call, values can overlap the other calls
Target sequence (Q9NXA8 whole entry, looked up): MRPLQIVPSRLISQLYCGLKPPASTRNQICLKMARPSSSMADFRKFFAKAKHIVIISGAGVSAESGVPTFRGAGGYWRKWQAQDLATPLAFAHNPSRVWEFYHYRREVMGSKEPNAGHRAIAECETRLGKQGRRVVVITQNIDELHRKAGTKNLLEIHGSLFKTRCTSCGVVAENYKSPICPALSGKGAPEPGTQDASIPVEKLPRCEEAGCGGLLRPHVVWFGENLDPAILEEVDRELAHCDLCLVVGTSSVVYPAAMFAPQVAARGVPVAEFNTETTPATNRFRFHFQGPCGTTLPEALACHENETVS
XiGFP reactiv = activators of inactive X chromosome reactivation, primary screen, imaging, XiGFP fibroblasts, GFP high-content imaging, set 2. 360,000 tested, 0.055% active. activation, % at 7.58 µM. AID 743238, 2013. XiGFP mouse fibroblasts, % GFP-positive cells imaging, 3 d; cells co-treated with 5-aza-dC sensitizer; scaled so ellipticine positive control = 100%;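 active means mean normalized replicate activation at least 10% and every replicate at or above 10%; inconclusive means only one of the two criteria met; inactive means mean below 10% and not all replicates reach 10%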;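 further: 0% = median of on-plate neutral control wells and 100% = ellipticine 6 µM median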
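Material: XiGFP fibroblasts, SV40-immortalized. Buffer or medium: DMEM plus 5-aza-dC sensitizer. Compound: single concentration per compound, delivered by pin transfer. Times: 3 days compound exposure. Controls: ellipticine 6 µM.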
ARNT-TACC3 inh = disruptors of ARNT/TACC3 protein interaction, primary screen, biochemical, AlphaScreen, single concentration. 390,000 tested, 0.66% active. inhibition, % at 9.99 µM. AlphaScreen His-ARNT PAS-B/GST-TACC3 binding, luminescence; TACC3 fragment carries E629A point mutation. Transforming acidic coiled-coil-containing protein 3 (Homo sapiens), Q9Y6A5;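 active means mean inhibition of replicates at least 50% and at least half of replicates each reaching 50%; inconclusive means half or more replicates reach 50% but mean below 50%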;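 further: 0% = complete ARNT plus TACC3 wells and 100% = ARNT alone without TACC3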
DENV2 CPE = inhibitors of DENV2 cytopathic effect, primary screen, cell-based, plate reader, single concentration; DENV2-infected cells, cytopathic effect rescue; CPE inhibition, % at 9.99 µM; 350,000 tested, 1.7% active; AID 651640, 2012; in the data active means CPE inhibition above about 20%, passing the limit was not always enough; inconclusive means no clear call, values can overlap the other calls; tested in BHK-21 cells;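 further: 0% = median of neutral control wells and 100% = median of positive control wells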
FGF22 binding-1 = binders of human FGF22 protein, primary screen, FGF22 synaptogenesis inhibitor project, biophysical, thermal shift, single point | Fibroblast growth factor 22 (Homo sapiens), Q9HCT0 | recombinant FGF22 thermal shift, SYPRO orange fluorescence; percent of sucrose octasulfate shift, DMSO zero | 340,000 tested, 1.5% active | activity (Tm shift, normalised), % at 9.99 µM;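 active means mean Tm shift, scaled 0 neutral to 100 positive control, at about 1.3% or above, every replicate too, limit read from the data; inconclusive means no clear call, values can overlap the other calls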
Target sequence (Q9HCT0 whole entry, looked up): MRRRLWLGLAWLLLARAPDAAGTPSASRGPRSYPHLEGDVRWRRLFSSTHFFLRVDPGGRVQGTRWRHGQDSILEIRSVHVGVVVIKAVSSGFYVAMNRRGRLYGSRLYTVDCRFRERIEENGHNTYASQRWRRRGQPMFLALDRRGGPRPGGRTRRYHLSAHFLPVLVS
FN deposition inh = inhibitors of fibronectin matrix deposition, primary screen, AH1F cells, Alexa488-fibronectin fluorescence, plate reader; inhibition, % at 12.6 µM; AID 743247, 2014; 350,000 tested, 0.086% active; AH1F fibroblasts, overnight;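 active means mean inhibition across replicates of 30% or more, regardless of how many single replicates reach that level; inconclusive means mean under 30% yet at least half of replicates reach 30%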;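 further: positive control wells lacked labelled fibronectin entirely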
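Material: AH1F fibroblast monolayer depositing Alexa488-labelled fibronectin into matrix / Amount: 10000 AH1F cells per well / Signal: fluorescence 485/525 nm / Medium: DMEM, 2% serum / Compound: single dose, pinned / Incubation: 1 h cell adhesion before compound, then overnight fibronectin incubation / Reagent: Alexa488-FN, 24 nM final / Read-out: inhibition of fibronectin deposition signal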
FGF22 binding-2 = binders of human FGF22 protein, dose response, FGF22 synaptogenesis inhibitor project, biophysical, thermal shift, cherry-pick retest | shares compounds with FGF22 binding-1 | recombinant FGF22 thermal shift, SYPRO orange fluorescence | thermal shift activity, °C (ΔTm) at 38 µM | 1,000 tested, 2% active;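 active means fitted rise in melting shift crosses a set limit at or below the top valid dose tested; inconclusive means flat fit at mid-level activity, or a poor quality fit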
TSA no protein = compound-only thermal shift signal without protein, dose response, artefact control for FGF22 binder project, biochemical, cherry-picked samples, RT-PCR instrument | AID 743019, 2013 | 1,000 tested, 2% active | AC50, µM (titrated, usually from 38 µM) | shares compounds with FGF22 binding-1 | compound-only SYPRO orange thermal shift counter-screen, no protein;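 active means rising signal whose fitted curve reaches the 0.54 level within the top valid dose, showing a melting point, actives reach about 13 µM in these data; inactive means the rest, including activity in the opposite direction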; further: value is where the raw curve crosses a fixed level and not half-maximal
Starred values were filed as active, the others as inactive; i = inactive; ? = inconclusive; nt = not tested or not shown; [ ] = dose if it differs, or a comment. The list is not random: actives were taken first. Their share in the collection is about 3.8%.

SMILES	SIRT5 inh	XiGFP reactiv	ARNT-TACC3 inh	DENV2 CPE	FGF22 binding-1	FN deposition inh	FGF22 binding-2	TSA no protein
O=C1N[C@@H](c2ccccc2)COCc2cnnn2CC[C@@H]1Cc1ccc(C(F)(F)F)cc1	nt	-0.1	nt	nt	nt	-7.0	nt	nt
CCOc1ccc(NC(=O)c2cccc(-n3cccc3)c2)cc1S(=O)(=O)N1CCOCC1	-32.1	0.0	6.7	-8.5	2.3*	11.1	-0.154	i
COc1cc(NC(=O)c2cccs2)c(OC)cc1NC(=O)Nc1ccc(F)cc1	-3.8	0.0	-1.5	0.6	1.4*	-0.6	-0.01	i
COc1ccc(C(=O)N2CCCCC2)cc1S(=O)(=O)Nc1cccc(C(=O)O)c1	-2.9	nt	-6.1	0.4	1.7*	nt	0.216	11.4µM*
COc1ccc(C#Cc2ccc([C@@H]3[C@@H](CO)N4C(=O)CN(C(=O)Nc5ccccc5F)C[C@H]34)cc2)cc1	11.4	0.2	nt	12.4	nt	nt	nt	nt
COc1ccc(S(=O)(=O)N2C[C@H](O)COC[C@@H]3O[C@H](CC(=O)N[C@H]4CCN(Cc5ccccc5)C4)CC[C@H]32)cc1	nt	0.0	13.3	4.7	-0.5	2.4	nt	nt
Cc1cccc(S(=O)(=O)N2C[C@H](O)COC[C@H]3O[C@H](CC(=O)Nc4ccccc4)CC[C@@H]32)c1	-3.4	-0.1	-0.2	-8.0	1.8*	-4.6	-0.025[42 µM]	i
C[C@@H]1CN([C@@H](C)CO)C(=O)Cc2cc(NS(C)(=O)=O)ccc2O[C@H]1CN(C)S(=O)(=O)c1cccs1	5.0	0.5	20.2	5.5	0.2	-4.2	nt	nt
CSc1nc2nc(Cl)c(Cl)nc2[nH]1	nt	0.3	nt	4.0	1.4*	1.0	0.039	i
Oc1c(Br)cc(Br)cc1/C=N/Nc1ccc(Cl)nn1	-0.5	0.0	3.5	-2.1	0.0	10.3	nt	nt
C[C@@H]1CN([C@@H](C)CO)S(=O)(=O)c2ccc(-c3ccncc3)cc2O[C@@H]1CN(C)C(=O)Nc1ccc(C(F)(F)F)cc1	-2.6	-1.1	-6.0	-7.4	1.5*	6.7	-0.076	i
COc1ccc(NC(=O)N2CCC3(CC2)CN(CC2CC2)[C@H](CO)c2c3c3ccc(OC)cc3n2C)cc1	nt	0.2	nt	-1.4	-0.2	nt	nt	nt
CN1CCC(C)(C(=O)Nc2cccc3c2CCCC3)C1 (configuration not stated)	1.4	-0.1	nt	-2.0	18.6*	0.6	0.001	i
O=C(C[C@@H]1CC[C@H]2[C@@H](COC[C@@H](O)CN2Cc2cccc(C(F)(F)F)c2)O1)NCc1ccncc1	-1.4	-0.1	-2.6	13.8	14.1*	1.8	0.001	i
C[C@H](CO)N1C[C@H](C)[C@@H](CN(C)Cc2ccc(C(=O)O)cc2)Oc2cc(/C=C/c3ccccc3)ccc2S1(=O)=O	103.9*	nt	1.8	2.7	23.1*	nt	0.099[42 µM]	i
O=C(C[C@H]1CC[C@@H]2[C@H](COC[C@H](O)CN2C(=O)c2cccnc2)O1)NCc1ccccc1	-4.6	0.2	-0.2	?	-0.2	-3.2	nt	nt
O=C(C[C@@H]1CC[C@H](NS(=O)(=O)c2ccc(F)cc2)[C@@H](CO)O1)N1CCC(Cc2ccccc2)CC1	3.1	-0.3	-5.7	2.1	-0.2	nt	nt	nt
COc1ccc(NC(=O)Nc2ccc3c(c2)C(=O)N([C@H](C)CO)C[C@H](C)[C@H](CN(C)C(=O)CCCN(C)C)OCCCC[C@@H](C)O3)cc1	-1.4	0.1	-4.1	2.1	-0.1	nt	nt	nt
Brc1ccccc1/C=N/Nc1ccccn1	-1.6	0.0	6.4	4.7	2.2*	-11.2	0.2	i
Cc1ccc(Cn2c([N+](=O)[O-])cnc2C)cc1	nt	0.5	-5.2	nt	nt	nt	nt	nt
C/C=C/c1ccc2c(c1)O[C@@H](CN(C)C(=O)Nc1cc(F)ccc1F)[C@@H](C)CN([C@H](C)CO)S2(=O)=O	7.1	0.3	3.7	3.2	1.3*	nt	-0.529[42 µM]	i
Cc1ccc(S(=O)(=O)NCc2cccnc2)cc1C	-5.4	0.2	-9.0	6.7	3.2*	1.4	0.118	i
COc1ccc(CN(C)C[C@@H]2Oc3ccc(NS(C)(=O)=O)cc3C(=O)N([C@@H](C)CO)C[C@@H]2C)cc1	-3.5	0.4	-3.7	12.4	0.0	nt	nt	nt
CCOc1ccc(C(c2c(C)[nH][nH]c2=O)c2c(C)[nH][nH]c2=O)cc1OC	nt	nt	6.1	nt	nt	-4.7	nt	nt
CCCN(C)C[C@@H]1OCCCC[C@@H](C)Oc2ccc(NC(=O)NC(C)C)cc2C(=O)N([C@@H](C)CO)C[C@@H]1C	3.3	0.0	1.2	?	1.4*	-1.2	0.066	i
COCC(=O)NC[C@H]1[C@H](c2ccc(C3=CCCC3)cc2)[C@@H](CO)N1C(C)=O	-1.5	0.0	-2.9	-2.7	1.3*	-0.7	-0.058[42 µM]	i
CO[C@H](CN(C)S(=O)(=O)c1cccc(Cl)c1)[C@H](C)CN([C@H](C)CO)S(=O)(=O)c1cccc(Cl)c1	-5.7	0.0	-4.5	?	2.0*	0.7	-0.036[42 µM]	i
O=C(Oc1ccc(Cl)c(Cl)c1)C1=CC=CN2CCS(=O)(=O)N=C12	-3.8	0.2	-8.5	13.9	-0.2	-4.0	nt	nt
COc1cccc(NC(=O)N(C)C[C@H]2Oc3cc(-c4ccccc4F)ccc3S(=O)(=O)N([C@H](C)CO)C[C@@H]2C)c1	5.5	-0.4	1.2	2.9	1.4*	17.6	-0.052[42 µM]	i
